Laboratory results from ChEMBL document CHEMBL1156265, “Furo[2,3-b]pyridine-based cannabinoid-1 receptor inverse agonists: synthesis and biological evaluation. Part 1” (Bioorg Med Chem Lett, 2010).
The source made the active and inactive calls. The rule behind the calls is not given here.

Assays:
Rattus norvegicus [1] = test: Reduction of body weight in rat at 1 mg/kg, po relative to control; assay type: functional; design: scale not given: the % may be the effect or the level left
Method in brief: (§1)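 Chronic study in diet-induced obese rats with daily oral dosing at 1 mg/kg (for some compounds 0.1 and 0.3 mg/kg as well). Body weight change and cumulative food intake suppression were measured relative to vehicle. The 14-day study ended 18 h after the day-14 dose; one study ended on day 13.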

Mus musculus [2] = test: Reduction of body weight in Cnr1+/+ C57BL/6 mouse at 1 mg/kg, po measured for 18 hrs; assay type: functional
Method in brief: (§2)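 The overnight food intake study used ad libitum fed male mice aged 14–16 weeks, Cnr1+/+ (n = 10) and Cnr1−/− (n = 7). Mice received a single oral dose of 1 mg/kg. Food intake and body weight change were measured over 18 h relative to vehicle-treated mice.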

Cytochrome P450 2D6 = Cytochrome P450 2D6 (Homo sapiens, UniProt P10635); test: Inhibition of CYP2D6; assay type: ADME
Sequence of Cytochrome P450 2D6 (P10635 whole entry, canonical isoform): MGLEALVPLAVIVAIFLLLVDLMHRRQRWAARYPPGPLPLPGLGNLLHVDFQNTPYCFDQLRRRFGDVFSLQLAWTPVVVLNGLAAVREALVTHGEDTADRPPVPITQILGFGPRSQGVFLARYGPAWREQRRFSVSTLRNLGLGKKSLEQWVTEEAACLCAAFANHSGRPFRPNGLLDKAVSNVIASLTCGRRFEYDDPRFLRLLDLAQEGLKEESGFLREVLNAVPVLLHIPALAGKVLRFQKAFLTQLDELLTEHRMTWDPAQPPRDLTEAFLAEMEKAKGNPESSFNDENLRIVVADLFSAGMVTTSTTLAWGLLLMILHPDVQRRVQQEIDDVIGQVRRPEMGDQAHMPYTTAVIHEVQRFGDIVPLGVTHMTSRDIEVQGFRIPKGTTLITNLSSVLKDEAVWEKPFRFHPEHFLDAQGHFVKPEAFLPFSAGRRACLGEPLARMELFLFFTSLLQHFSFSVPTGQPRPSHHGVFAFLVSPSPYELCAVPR
Method in brief: (§3)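 Inhibition of cytochrome P450 isoforms CYP3A4, CYP2C9, CYP2D6, CYP2C19 and CYP1A2, reported as IC50 in µM.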

Canis familiaris [3] = test: Toxicity in anesthetized dog assessed as change in mean arterial pressure up to 10 mg/kg, iv relative to control; assay type: organism-based, Canis lupus familiaris, Artery; design: dose 10 mg/kg, route intravenous; conditions: in vivo
Method in brief: (§4)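 Anesthetized dogs received a cumulative IV infusion of 1, 3 and 10 mg/kg, each dose infused over 30 min. Mean arterial pressure, heart rate and ECG intervals including QTc were compared with vehicle-treated animals. Plasma drug level was measured at the end of infusion.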

[4] = Drug level in rat brain at 1 mg/kg, iv after 4 hrs; assay type: ADME, organism-based; design: dose 1 mg/kg, route intravenous; conditions: read-out: Drug uptake
Rattus norvegicus [5] = test: Reduction of body weight in DIO rat assessed as weight change at 1 mg/kg, po after 18 hrs; assay type: functional
Method in brief: (§5)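 Acute study in diet-induced obese rats. A single oral dose was given and rats were monitored for 18 h. Food intake suppression and body weight change were measured relative to vehicle-treated controls.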

[6] = target: GABA-A receptor; agonist GABA site; test: Partial agonist activity at human alpha-1-beta-3-gamma-2 GABAA receptor expressed in […] cells; assay type: functional, cell-based
Method in brief: (§6)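 Whole-cell electrophysiology in Ltk cells expressing human α1β3γ2 GABA_A receptors. EC50 determined, and maximal efficacy expressed relative to the maximum GABA response.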

Canis familiaris [7] = test: Plasma concentration in anesthetized dog at up to 10 mg/kg, iv measured at the end of infusion; assay type: ADME, organism-based, Canis lupus familiaris; design: dose 10 mg/kg, route intravenous; conditions: in vivo; method in brief: as §4
Brain [8] = test: Drug level in CD1 mouse brain at 100 mg/kg, po; assay type: ADME, organism-based; design: dose 100 mg/kg, route oral; conditions: in vivo, read-out: Drug uptake
Mus musculus [9] = test: Toxicity in CD1 mouse assessed as ataxia at 100 mg/kg, po; assay type: organism-based; design: dose 100 mg/kg, route oral; conditions: in vivo
[10] = Metabolic stability in rat urine assessed as compound recovery at 1 mg/kg; assay type: ADME, organism-based; design: dose 1 mg/kg; conditions: read-out: Activity
Method in brief: (§7)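 Radioactivity excreted in bile and urine measured as percent of dose.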

Rattus norvegicus [11] = test: Reduction of body weight in DIO rat assessed as weight change at 1 mg/kg, po after 2 weeks; assay type: functional, organism-based; design: dose 1 mg/kg
Method in brief: (§8)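 DIO rats were dosed orally once daily for 2 weeks at 0.1, 0.3 or 1 mg/kg. Body weight change (g) was compared with vehicle, and the study ended 18 h after the day-14 dose.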

Mus musculus [12] = test: Suppression of food intake in Cnr1+/+ C57BL/6 mouse at 1 mg/kg, po measured for 18 hrs by overnight food intake study; assay type: functional; method in brief: as §2
Canis familiaris [13] = test: Toxicity in anesthetized dog assessed as change in ECG intervals up to 10 mg/kg, iv relative to control; assay type: organism-based, Canis lupus familiaris; design: dose 10 mg/kg, route intravenous; conditions: in vivo; method in brief: as §4
[14] = Inhibition of rat GABAA receptor
Method in brief: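 Rat GABA_A ligand-gated ion-channel binding, run within a 175-assay radioligand binding and enzymatic screening panel. IC50 estimated.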

Rattus norvegicus [15] = test: Reduction of body weight in DIO rat assessed as weight change at 0.3 mg/kg, po after 2 weeks; assay type: functional, organism-based; design: dose 0.3 mg/kg; method in brief: as §8
Rattus norvegicus [16] = test: Toxicity in Sprague-Dawley rat at 30 mg/kg, po by rotarod test; assay type: organism-based; design: dose 30 mg/kg, route oral; conditions: in vivo
Method in brief: (§9)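 Male Sprague Dawley rats dosed orally at 30 mg/kg. Motor coordination assessed on rotarod, with plasma and brain drug levels measured.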

[17] = Bioavailability in rat; assay type: ADME, organism-based; conditions: in vivo
Canis familiaris [18] = test: Toxicity in anesthetized dog assessed as change in heart rate up to 10 mg/kg, iv relative to control; assay type: organism-based, Canis lupus familiaris; design: dose 10 mg/kg, route intravenous; conditions: in vivo; method in brief: as §4
Cytochrome P450 3A4 = Cytochrome P450 3A4 (Homo sapiens, UniProt P08684); test: Inhibition of CYP3A4; assay type: ADME; method in brief: as §3
Sequence of Cytochrome P450 3A4 (P08684 whole entry): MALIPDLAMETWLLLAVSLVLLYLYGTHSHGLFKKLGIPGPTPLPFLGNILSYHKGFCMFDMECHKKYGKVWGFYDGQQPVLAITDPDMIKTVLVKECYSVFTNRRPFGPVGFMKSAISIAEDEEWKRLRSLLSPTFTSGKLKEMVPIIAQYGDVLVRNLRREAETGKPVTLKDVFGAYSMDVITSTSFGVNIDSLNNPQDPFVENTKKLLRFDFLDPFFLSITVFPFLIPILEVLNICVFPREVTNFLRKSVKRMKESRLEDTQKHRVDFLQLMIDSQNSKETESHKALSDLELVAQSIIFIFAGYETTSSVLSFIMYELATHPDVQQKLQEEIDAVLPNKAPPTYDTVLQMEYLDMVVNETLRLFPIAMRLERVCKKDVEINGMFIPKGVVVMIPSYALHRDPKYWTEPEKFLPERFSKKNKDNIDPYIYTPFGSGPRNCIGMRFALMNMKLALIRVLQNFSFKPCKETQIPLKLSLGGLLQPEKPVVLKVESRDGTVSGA

Plasma [19] = test: Drug level in Sprague-Dawley rat plasma at 30 mg/kg, po; assay type: ADME, organism-based; design: dose 30 mg/kg, route oral; conditions: in vivo, read-out: Drug uptake; method in brief: as §9
Rattus norvegicus [20] = test: Suppression of food intake in DIO rat at 1 mg/kg, po relative to control; assay type: functional; method in brief: as §5
Rattus norvegicus [21] = test: Suppression of food intake in DIO rat at 1 mg/kg, po measured 18 hrs post dose on day 14 relative to control
[22] = Ratio of drug level in brain to plasma in rat at 1 mg/kg, iv after 4 hrs; assay type: ADME, organism-based; design: dose 1 mg/kg, route intravenous
Rattus norvegicus [23] = test: Suppression of cumulative food intake in rat at 1 mg/kg, po relative to control; assay type: functional; method in brief: as §1
[24] = Plasma clearance in rat; assay type: ADME, organism-based
Rattus norvegicus [25] = test: Reduction of body weight in DIO rat assessed as weight change at 0.1 mg/kg, po after 2 weeks; assay type: functional, organism-based; design: dose 0.1 mg/kg; method in brief: as §8
[26] = Bioavailability in dog; assay type: ADME, organism-based, Canis lupus familiaris; conditions: in vivo
Method in brief: (§10)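 PK in dog and rhesus macaque. Bioavailability, plasma clearance (mL/min/kg) and terminal half-life derived from plasma drug levels.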

[27] = Half life in rat; assay type: ADME, organism-based; conditions: in vivo
[28] = target: GABA-A receptor; alpha-1/beta-3/gamma-2 (Homo sapiens) (UniProt P14867+P18507+P28472); test: Partial agonist activity at human alpha-1-beta-3-gamma-2 GABAA receptor expressed in […] cells at 3 uM; assay type: functional, cell-based; method in brief: as §6
Plasma [29] = test: Drug level in CD1 mouse plasma at 30 mg/kg, po; assay type: ADME, organism-based; design: dose 30 mg/kg, route oral; conditions: in vivo, read-out: Drug uptake
Rattus norvegicus [30] = test: Reduction of body weight in DIO rat assessed as weight change at 1 mg/kg, po daily measured 18 hrs post dose on day 14; assay type: functional; method in brief: as §1
Cytochrome P450 2C19 = Cytochrome P450 2C19 (Homo sapiens, UniProt P33261); test: Inhibition of CYP2C19; assay type: ADME; method in brief: as §3
Sequence of Cytochrome P450 2C19 (P33261 whole entry): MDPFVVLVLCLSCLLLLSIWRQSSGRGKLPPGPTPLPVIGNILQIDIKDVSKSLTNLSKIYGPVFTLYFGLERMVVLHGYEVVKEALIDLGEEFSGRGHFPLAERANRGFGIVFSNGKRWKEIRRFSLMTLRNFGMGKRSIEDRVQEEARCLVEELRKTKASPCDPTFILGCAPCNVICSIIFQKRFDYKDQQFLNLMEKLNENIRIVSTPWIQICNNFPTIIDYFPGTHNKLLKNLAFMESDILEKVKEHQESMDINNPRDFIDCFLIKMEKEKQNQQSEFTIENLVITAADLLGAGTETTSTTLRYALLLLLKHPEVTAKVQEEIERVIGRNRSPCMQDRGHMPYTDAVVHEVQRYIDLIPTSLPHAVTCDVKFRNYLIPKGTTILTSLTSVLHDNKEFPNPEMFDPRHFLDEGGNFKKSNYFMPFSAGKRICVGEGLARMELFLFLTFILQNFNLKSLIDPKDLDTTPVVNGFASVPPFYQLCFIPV

[31] = Half life in rhesus monkey; assay type: ADME, organism-based, Macaca mulatta; conditions: in vivo; method in brief: as §10
Cytochrome P450 1A2 = target: T1, Cytochrome P450 1A2 (Homo sapiens, UniProt P05177); test: Inhibition of CYP1A2; assay type: ADME; method in brief: as §3
T1 sequence (P05177 whole entry): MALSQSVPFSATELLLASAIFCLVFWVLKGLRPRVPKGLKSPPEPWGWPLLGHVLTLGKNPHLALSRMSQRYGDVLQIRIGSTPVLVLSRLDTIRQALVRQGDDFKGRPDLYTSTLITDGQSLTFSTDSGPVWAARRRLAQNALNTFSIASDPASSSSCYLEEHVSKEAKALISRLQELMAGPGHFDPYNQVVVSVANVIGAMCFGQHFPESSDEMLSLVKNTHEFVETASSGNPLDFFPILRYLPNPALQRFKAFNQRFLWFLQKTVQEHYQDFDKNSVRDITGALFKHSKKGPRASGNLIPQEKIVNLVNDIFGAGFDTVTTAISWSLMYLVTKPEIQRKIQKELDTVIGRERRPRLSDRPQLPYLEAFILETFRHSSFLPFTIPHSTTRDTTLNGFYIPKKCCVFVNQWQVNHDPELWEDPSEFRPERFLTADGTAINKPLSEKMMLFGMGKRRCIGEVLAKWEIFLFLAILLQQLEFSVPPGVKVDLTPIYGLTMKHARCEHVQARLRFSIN

[32] = Metabolic stability in rat bile assessed as compound recovery at 1 mg/kg; assay type: ADME, organism-based; design: dose 1 mg/kg; conditions: read-out: Activity; method in brief: as §7
Brain [33] = test: Drug level in Sprague-Dawley rat brain at 30 mg/kg, po; assay type: ADME, organism-based; design: dose 30 mg/kg, route oral; conditions: in vivo, read-out: Drug uptake; method in brief: as §9
[34] = Bioavailability in rhesus monkey; assay type: ADME, organism-based, Macaca mulatta; conditions: in vivo; method in brief: as §10
Brain [35] = test: Drug level in CD1 mouse brain at 30 mg/kg, po; assay type: ADME, organism-based; design: dose 30 mg/kg, route oral; conditions: in vivo, read-out: Drug uptake
[36] = Plasma clearance in rhesus monkey; assay type: ADME, organism-based, Macaca mulatta; method in brief: as §10
[37] = Drug level in rat plasma at 1 mg/kg, iv after 4 hrs; assay type: ADME, organism-based; design: dose 1 mg/kg, route intravenous; conditions: read-out: Drug uptake
[38] = Plasma clearance in dog; assay type: ADME, organism-based, Canis lupus familiaris; method in brief: as §10
[39] = Half life in dog; assay type: ADME, organism-based, Canis lupus familiaris; conditions: in vivo; method in brief: as §10
Cytochrome P450 2C9 = Cytochrome P450 2C9 (Homo sapiens, UniProt P11712); test: Inhibition of CYP2C9; assay type: ADME; method in brief: as §3
Sequence of Cytochrome P450 2C9 (P11712 whole entry): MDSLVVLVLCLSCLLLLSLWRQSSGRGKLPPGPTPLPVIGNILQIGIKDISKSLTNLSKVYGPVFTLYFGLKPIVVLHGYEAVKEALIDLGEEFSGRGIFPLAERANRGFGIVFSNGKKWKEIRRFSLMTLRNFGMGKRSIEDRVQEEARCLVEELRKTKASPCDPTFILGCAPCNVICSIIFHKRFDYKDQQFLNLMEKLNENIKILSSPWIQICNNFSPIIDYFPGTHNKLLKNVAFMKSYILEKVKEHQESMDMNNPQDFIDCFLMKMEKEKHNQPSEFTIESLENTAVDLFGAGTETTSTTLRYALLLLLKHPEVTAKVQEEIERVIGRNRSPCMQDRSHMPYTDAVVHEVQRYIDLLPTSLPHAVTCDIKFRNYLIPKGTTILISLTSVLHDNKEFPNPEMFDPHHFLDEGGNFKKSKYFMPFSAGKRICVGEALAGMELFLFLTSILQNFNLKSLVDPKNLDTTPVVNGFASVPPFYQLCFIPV

Mus musculus [40] = test: Toxicity in CD1 mouse assessed as hyperactive response at 100 mg/kg, po; assay type: organism-based; design: dose 100 mg/kg, route oral; conditions: in vivo
Plasma [41] = test: Drug level in CD1 mouse plasma at 100 mg/kg, po; assay type: ADME, organism-based; design: dose 100 mg/kg, route oral; conditions: in vivo, read-out: Drug uptake
[42] = target: Voltage-gated inwardly rectifying potassium channel KCNH2 (Homo sapiens, UniProt Q12809); test: Inhibition of human ERG potassium channel
Sequence of Voltage-gated inwardly rectifying potassium channel KCNH2 (Q12809 whole entry): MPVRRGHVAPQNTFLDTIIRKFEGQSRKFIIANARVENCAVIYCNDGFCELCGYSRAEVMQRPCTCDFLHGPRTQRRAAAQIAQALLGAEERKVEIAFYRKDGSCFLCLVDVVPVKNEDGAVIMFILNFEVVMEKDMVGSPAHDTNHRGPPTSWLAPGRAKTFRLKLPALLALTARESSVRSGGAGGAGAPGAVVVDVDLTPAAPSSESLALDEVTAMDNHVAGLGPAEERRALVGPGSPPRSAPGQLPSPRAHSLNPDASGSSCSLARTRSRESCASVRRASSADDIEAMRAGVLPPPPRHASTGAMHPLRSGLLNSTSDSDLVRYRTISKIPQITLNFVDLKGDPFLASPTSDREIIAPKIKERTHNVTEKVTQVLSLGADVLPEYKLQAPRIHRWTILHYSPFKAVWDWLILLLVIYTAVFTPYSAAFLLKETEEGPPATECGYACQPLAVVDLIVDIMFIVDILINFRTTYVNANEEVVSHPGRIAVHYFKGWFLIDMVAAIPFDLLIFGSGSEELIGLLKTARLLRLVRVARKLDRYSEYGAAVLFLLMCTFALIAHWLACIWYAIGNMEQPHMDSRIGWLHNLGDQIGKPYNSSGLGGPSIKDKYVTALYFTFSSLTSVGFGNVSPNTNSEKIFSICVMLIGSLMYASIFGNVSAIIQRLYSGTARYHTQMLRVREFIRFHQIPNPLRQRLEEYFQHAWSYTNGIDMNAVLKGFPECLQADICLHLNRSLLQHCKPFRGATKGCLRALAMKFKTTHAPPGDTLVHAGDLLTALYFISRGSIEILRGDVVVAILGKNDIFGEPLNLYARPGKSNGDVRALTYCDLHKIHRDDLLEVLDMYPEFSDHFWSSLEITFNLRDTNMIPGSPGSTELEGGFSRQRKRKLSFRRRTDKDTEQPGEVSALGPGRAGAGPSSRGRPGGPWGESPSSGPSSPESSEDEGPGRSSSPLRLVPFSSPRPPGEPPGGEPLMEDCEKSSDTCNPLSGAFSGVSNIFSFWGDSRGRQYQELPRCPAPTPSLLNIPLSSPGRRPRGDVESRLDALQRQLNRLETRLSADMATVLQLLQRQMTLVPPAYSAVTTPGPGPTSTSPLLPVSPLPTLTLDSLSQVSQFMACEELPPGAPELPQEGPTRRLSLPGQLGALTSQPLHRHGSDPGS

## CC(C)(O)C(=O)c1oc2nc(-c3ccccc3Cl)c(-c3ccc(Cl)cc3)cc2c1NC(=O)CO
Rattus norvegicus [1]
  Activity: 4.3%
Mus musculus [2]
  Activity: -0.79 g
Cytochrome P450 2D6
  IC50: 73 µM
Canis familiaris [3]
  Activity: Non-toxic
[4]
  concentration at 4 h: 94 nM
Rattus norvegicus [5]
  Activity: -7 g
[6]
  EC50: 0.7 µM
Canis familiaris [7]
  concentration: 50000 nM
Brain [8]
  concentration: 6500 nM
Mus musculus [9]
  Activity: Toxic
[10]
  dose excreted: 5%
Rattus norvegicus [11]
  Activity: Active
Mus musculus [12]
  Activity: 53%
Canis familiaris [13]
  Activity: Non-toxic
[14]
  IC50: 1.8 µM
Rattus norvegicus [15]
  Activity: Active
Rattus norvegicus [16]
  Activity: Non-toxic
[17]
  bioavailability: 64%
Canis familiaris [18]
  Activity: Non-toxic
Cytochrome P450 3A4
  IC50: 98 µM
Plasma [19]
  concentration: 500 nM
Rattus norvegicus [20]
  Activity: 47%
Rattus norvegicus [21]
  Activity: 24%
[22]
  Kp at 4 h: 0.64
Rattus norvegicus [23]
  Activity: 24%
[24]
  clearance: 8.6 mL/min/kg
Rattus norvegicus [25]
  Activity: inactive
[26]
  bioavailability: 9%
[27]
  half-life: 7.5 h
[28]
  Efficacy: 18%
Plasma [29]
  concentration: 7000 nM
Rattus norvegicus [30]
  Activity: -2 g
Cytochrome P450 2C19
  IC50: 43 µM
[31]
  half-life: 17 h
Cytochrome P450 1A2
  IC50: > 100 µM
[32]
  dose excreted: 87%
Brain [33]
  concentration: 500 nM
[34]
  bioavailability: 50%
Brain [35]
  concentration: 2300 nM
[36]
  clearance: 2.1 mL/min/kg
[37]
  concentration at 4 h: 147 nM
[38]
  clearance: 33 mL/min/kg
[39]
  half-life: 1.8 h
Cytochrome P450 2C9
  IC50: 17 µM
Mus musculus [40]
  Activity: Toxic
Plasma [41]
  concentration: 24000 nM
[42]
  IC50: 6.6 µM
